These results are taken from article PMC10971414 (Science Advances, 2024).

The test system of the assay is FKBP12^F36V-PTPN2 H1975 cells. As to the kind of experiment: Cell viability by CellTiter-Glo, FKBP12F36V-PTPN2 H1975. The format is cell-based. As to conditions: read-out: IC50, cell viability; 6 days. The essentials:
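H1975 cells lentivirally transduced to express Flag-FKBP12F36V-PTPN2 (TC45 short isoform) were seeded at 3000 cells/well in full medium for 24 h. They were then treated with test compound at a range of concentrations under serum-free conditions for 4 or 6 days. Viability was measured by CellTiter-Glo luminescence and normalised to DMSO controls. Three replicates, mean and SD.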

Regarding `CN(C)C/C=C/C(=O)Nc1cc2c(Nc3ccc(F)c(Cl)c3)ncnc2cc1O[C@H]1CCOC1` [afatinib], the IC50 is 2.11 µM.
